# Source: ChEMBL document CHEMBL1914373, “Synthesis and biological evaluation of novel dimethyl[1,1'-biphenyl]-2,2'-dicarboxylate derivatives containing thiazolidine-2,4-dione for the treatment of concanavalin A-induced acute liver injury of BALB/c mice” (2011)
# The source made the active and inactive calls. The rule behind the calls is not given here.
# What was measured:
# RAW264.7 = assay: Antiinflammatory activity in LPS-stimulated mouse RAW264.7 cells assessed as inhibition of LPS-induced NO production after 22 hrs by Griess reaction; assay type: functional, cell-based
# Summary of the method: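 RAW 264.7 macrophages grown in RPMI 1640, 37 °C, 5% CO2; seeded 1 × 10^4/well, cultured 24 h, then exposed to LPS with or without compounds at a range of concentrations for 22 h. Supernatant mixed 1:1 with Griess reagent, 10 min at room temperature, A540 read; nitrite quantified against sodium nitrite standards in RPMI 1640. Three independent experiments.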
# Mus musculus [1] = assay: Hepatoprotective activity in BALB/c mouse hepatitis model assessed as reduction in concanavalin A-induced increase in serum AST level at 50 mg/kg, […] relative to control; assay type: functional; parameters: scale not given: the % may be the effect or the level left; conditions: route oral
# Mus musculus [2] = assay: Hepatoprotective activity in BALB/c mouse hepatitis model assessed as reduction in concanavalin A-induced increase in serum ALT level at 50 mg/kg, […] relative to control; assay type: functional; parameters: scale not given: the % may be the effect or the level left; conditions: route oral
# Mus musculus [3] = assay: Antiinflammatory activity in ICR mouse assessed as reduction in carrageenan-induced paw edema at 50 mg/kg, po administered 30 mins before carrageenan challenge measured at 3 hr post challenge; assay type: functional; parameters: scale not given: the % may be the effect or the level left
# Rattus norvegicus [4] = assay: Hepatoprotective activity […] assessed as reduction in necrosis in liver lobules at 50 mg/kg, po administered before concanavalin A challenge by hematoxylin and eosin staining-based histopathology analysis; assay type: functional, organism-based; parameters: dose 50 mg/kg
# Rattus norvegicus [5] = assay: Hepatoprotective activity […] assessed as reduction in concanavalin A-induced inflammatory cells infiltration at 50 mg/kg, po administered before concanavalin A challenge by hematoxylin and eosin staining-based histopathology analysis; assay type: functional, organism-based; parameters: dose 50 mg/kg
# Mus musculus [6] = assay: Antiinflammatory activity in po dosed ICR mouse assessed as reduction in carrageenan-induced paw edema administered 30 mins before carrageenan challenge measured up to 5 hrs; assay type: functional, organism-based
# Rattus norvegicus [7] = assay: Hepatoprotective activity […] assessed as decrease in liver lesions at 50 mg/kg, po administered before concanavalin A challenge by hematoxylin and eosin staining-based histopathology analysis; assay type: functional, organism-based; parameters: dose 50 mg/kg
Compound,inhibition (RAW264.7),other results
COC(=O)c1cc(OC)c2c(c1-c1c(C(=O)Oc3cccc(/C=C4/SC(=O)NC4=O)c3)cc(OC)c3c1OCO3)OCO2,Active,–
COC(=O)c1cc(OC)c2c(c1-c1c(C(=O)Oc3cc(/C=C4/SC(=O)NC4=O)ccc3OC)cc(OC)c3c1OCO3)OCO2,Active,–
COC(=O)c1cc(OC)c2c(c1-c1c(C(=O)OC)cc(OC)c3c1OCO3)OCO2 [BIFENDATE],–,Activity (Mus musculus [1]): 50.62%; Activity (Mus musculus [2]): 44.58%; Activity (Mus musculus [3]): 20.98%
COC(=O)c1cc(OC)c2c(c1-c1c(C(=O)Oc3c(Br)cc(Br)cc3/C=C3/SC(=O)NC3=O)cc(OC)c3c1OCO3)OCO2,Active,–
COC(=O)c1cc(OC)c2c(c1-c1c(C(=O)Oc3ccc(/C=C4\SC(=O)NC4=O)cc3OC)cc(OC)c3c1OCO3)OCO2,Active,–
CCOc1cc(/C=C2\SC(=O)NC2=O)ccc1OC(=O)c1cc(OC)c2c(c1-c1c(C(=O)OC)cc(OC)c3c1OCO3)OCO2,Active,–
COC(=O)c1cc(OC)c2c(c1-c1c(C(=O)Oc3c(Cl)cc(Cl)cc3/C=C3/SC(=O)NC3=O)cc(OC)c3c1OCO3)OCO2,Active,–
COC(=O)c1cc(OC)c2c(c1-c1c(C(=O)Oc3c(OC)cc(/C=C4\SC(=O)NC4=O)cc3OC)cc(OC)c3c1OCO3)OCO2,Active,–
COC(=O)c1cc(OC)c2c(c1-c1c(C(=O)Oc3ccc(Cl)cc3/C=C3/SC(=O)NC3=O)cc(OC)c3c1OCO3)OCO2,Dose-dependent effect,–
COC(=O)c1cc(OC)c2c(c1-c1c(C(=O)Oc3ccc(/C=C4\SC(=O)NC4=O)cc3F)cc(OC)c3c1OCO3)OCO2,Active,–
COC(=O)c1cc(OC)c2c(c1-c1c(C(=O)Oc3ccc(/C=C4\SC(=O)NC4=O)cc3Br)cc(OC)c3c1OCO3)OCO2,Active,–
COC(=O)c1cc(OC)c2c(c1-c1c(C(=O)Oc3ccccc3/C=C3/SC(=O)NC3=O)cc(OC)c3c1OCO3)OCO2,Active,–
COC(=O)c1cc(OC)c2c(c1-c1c(C(=O)Oc3ccc(/C=C4\SC(=O)NC4=O)cc3)cc(OC)c3c1OCO3)OCO2,Active,Activity (Rattus norvegicus [4]): Active; Activity (Rattus norvegicus [5]): Active; Activity (Mus musculus [1]): 69.12%; Activity (Mus musculus [2]): 94.96%; Activity (Mus musculus [6]): Dose-dependent effect; Activity (Mus musculus [3]): 54.88%; Activity (Rattus norvegicus [7]): Active
